Experiments:
A549 = test: Growth inhibition of human non-small-lung carcinoma (A549) cell line; assay type: functional, cell-based
A121 = test: Growth inhibition of human ovarian carcinoma (A121) cell line; assay type: functional, cell-based
Procedure, shortened: (§1)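 Cells seeded at 400/well, attached overnight, grown in RPMI-1640 with 5% fetal bovine serum and 5% Nu Serum. Taxanes in DMSO, diluted in medium, 72 h exposure, triplicate wells. Fixed with ice-cold 50% TCA (1 h, 4 °C), stained with 0.4% sulforhodamine B, dye dissolved in 10 mM Tris (pH 10.5), OD 570 nm. IC50 from sigmoid-Emax nonlinear regression, weighted by reciprocal squared predicted effect.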

HT-29 = test: Growth inhibition of human colon carcinoma (HT-29) cell line; assay type: functional, cell-based; procedure, shortened: as §1
MCF7R = test: Growth inhibition of human mammary carcinoma 180 fold resistant to doxorubicin (MCF-7-R) cell line; assay type: functional, cell-based
MCF7 = test: Growth inhibition of human mammary carcinoma (MCF-7) cell line; assay type: functional, cell-based; procedure, shortened: as §1
[1] = Ratio of growth inhibition (IC50) of MCF7-R / MCF-7 cell lines; assay type: functional, Homo sapiens

CCCCCC(=O)N[C@@H](C=C(C)C)[C@@H](O)C(=O)O[C@@H]1C(C)=C2[C@@H](OC(=O)N(C)C)C(=O)[C@@]3(C)C([C@H](OC(=O)c4ccccc4)[C@@]4(OC(=O)O[C@@H]14)C2(C)C)[C@]1(OC(C)=O)COC1C[C@@H]3O (stereo not given in full)
IC50 (A549): 5.5 nM
IC50 (A121): 4.8 nM
IC50 (HT-29): 5.1 nM
IC50 (MCF7R): 295 nM
IC50 (MCF7): 1.7 nM

CC(=O)O[C@@]12COC1C[C@H](O)[C@@]1(C)C(=O)[C@H](O)C3=C(C)[C@@H](OC(=O)[C@H](O)[C@H](CC(C)C)NC(=O)OC(C)(C)C)[C@@H]4OC(=O)O[C@]4([C@@H](OC(=O)c4ccccc4)C21)C3(C)C (stereo not given in full)
IC50 (A549): 1.8 nM
IC50 (A121): 1 nM
IC50 (HT-29): 3.4 nM
IC50 (MCF7R): 385 nM
IC50 (MCF7): 2.7 nM

C/C=C/C(=O)O[C@H]1C(=O)[C@@]2(C)C([C@H](OC(=O)c3ccccc3)[C@]34OC(=O)O[C@H]3[C@H](OC(=O)[C@H](O)[C@H](C=C(C)C)NC(=O)CCCCC)C(C)=C1C4(C)C)[C@]1(OC(C)=O)COC1C[C@@H]2O (stereo not given in full)
IC50 (A549): 25 nM
IC50 (A121): 17 nM
IC50 (HT-29): 28 nM
IC50 (MCF7R): 137 nM
IC50 (MCF7): 2.1 nM
Ratio [1]: 65

CCC[C@H](NC(=O)OC(C)(C)C)[C@@H](O)C(=O)O[C@@H]1C(C)=C2[C@@H](OC(C)=O)C(=O)[C@@]3(C)C([C@H](OC(=O)c4ccccc4)[C@@]4(OC(=O)O[C@@H]14)C2(C)C)[C@]1(OC(C)=O)COC1C[C@@H]3O (stereo not given in full)
IC50 (A549): 4.7 nM
IC50 (A121): 2.3 nM
IC50 (HT-29): 4.8 nM
IC50 (MCF7R): 201 nM
IC50 (MCF7): 4.6 nM
Ratio [1]: 44

CC(=O)O[C@@]12COC1C[C@H](O)[C@@]1(C)C(=O)[C@H](O)C3=C(C)[C@@H](OC(=O)[C@H](O)[C@@H](NC(=O)c4ccccc4)c4ccccc4)[C@@H]4OC(=O)O[C@]4([C@@H](OC(=O)c4ccccc4)C21)C3(C)C (stereo not given in full)
IC50 (A549): 33 nM
IC50 (A121): 105 nM
IC50 (HT-29): 24 nM
IC50 (MCF7R): > 1000 nM
IC50 (MCF7): 11 nM

CCC[C@H](NC(=O)OC(C)(C)C)[C@@H](O)C(=O)O[C@@H]1C(C)=C2[C@@H](O)C(=O)[C@@]3(C)C([C@H](OC(=O)c4ccccc4)[C@@]4(OC(=O)O[C@@H]14)C2(C)C)[C@]1(OC(C)=O)COC1C[C@@H]3O (stereo not given in full)
IC50 (A549): 4.4 nM
IC50 (A121): 2.1 nM
IC50 (HT-29): 3.8 nM
IC50 (MCF7R): 265 nM
IC50 (MCF7): 4.2 nM
Ratio [1]: 92

CC(=O)O[C@@]12COC1C[C@H](O)[C@@]1(C)C(=O)[C@H](O)C3=C(C)[C@@H](OC(=O)[C@H](O)[C@@H](NC(=O)OC(C)(C)C)c4ccco4)[C@@H]4OC(=O)O[C@]4([C@@H](OC(=O)c4ccccc4)C21)C3(C)C (stereo not given in full)
IC50 (A549): 0.5 nM
IC50 (A121): 0.4 nM
IC50 (HT-29): 0.6 nM
IC50 (MCF7R): 135 nM
IC50 (MCF7): 0.5 nM
Ratio [1]: 270

CCCCCC(=O)N[C@@H](C=C(C)C)[C@@H](O)C(=O)O[C@@H]1C(C)=C2[C@@H](OC(=O)C3CC3)C(=O)[C@@]3(C)C([C@H](OC(=O)c4ccccc4)[C@@]4(OC(=O)O[C@@H]14)C2(C)C)[C@]1(OC(C)=O)COC1C[C@@H]3O (stereo not given in full)
IC50 (A549): 18 nM
IC50 (A121): 12 nM
IC50 (HT-29): 16 nM
IC50 (MCF7R): 321 nM
IC50 (MCF7): 3.2 nM
Ratio [1]: 100

CC(=O)O[C@H]1C(=O)[C@@]2(C)C([C@H](OC(=O)c3ccccc3)[C@]34OC(=O)O[C@H]3[C@H](OC(=O)[C@H](O)[C@@H](NC(=O)OC(C)(C)C)c3ccco3)C(C)=C1C4(C)C)[C@]1(OC(C)=O)COC1C[C@@H]2O (stereo not given in full)
IC50 (A549): 0.5 nM
IC50 (A121): 0.4 nM
IC50 (HT-29): 0.6 nM
IC50 (MCF7R): 49 nM
IC50 (MCF7): 0.5 nM
Ratio [1]: 96

C/C=C/C(=O)O[C@H]1C(=O)[C@@]2(C)C([C@H](OC(=O)c3ccccc3)[C@]34OC(=O)O[C@H]3[C@H](OC(=O)[C@H](O)[C@H](C=C(C)C)NC(=O)OC(C)(C)C)C(C)=C1C4(C)C)[C@]1(OC(C)=O)COC1C[C@@H]2O (stereo not given in full)
IC50 (A549): 0.5 nM
IC50 (A121): 0.8 nM
IC50 (HT-29): 1.5 nM
IC50 (MCF7R): 17 nM
IC50 (MCF7): 0.4 nM
Ratio [1]: 43

CCCCCC(=O)N[C@@H](c1ccccc1)[C@@H](O)C(=O)O[C@@H]1C(C)=C2[C@@H](O)C(=O)[C@@]3(C)C([C@H](OC(=O)c4ccccc4)[C@@]4(OC(=O)O[C@@H]14)C2(C)C)[C@]1(OC(C)=O)COC1C[C@@H]3O (stereo not given in full)
IC50 (A549): 389 nM
IC50 (A121): 330 nM
IC50 (HT-29): 157 nM
IC50 (MCF7R): > 1000 nM
IC50 (MCF7): 13 nM

CC(=O)O[C@@]12COC1C[C@H](O)[C@@]1(C)C(=O)[C@H](O)C3=C(C)[C@@H](OC(=O)[C@H](O)[C@H](CC(C)(C)C)NC(=O)OC(C)(C)C)[C@@H]4OC(=O)O[C@]4([C@@H](OC(=O)c4ccccc4)C21)C3(C)C (stereo not given in full)
IC50 (A549): 51 nM
IC50 (A121): 106 nM
IC50 (HT-29): 52 nM
IC50 (MCF7R): > 1000 nM
IC50 (MCF7): 48 nM

CC(=O)O[C@@]12COC1C[C@H](O)[C@@]1(C)C(=O)[C@H](O)C3=C(C)[C@@H](OC(=O)[C@H](O)[C@@H](NC(=O)OC(C)(C)C)c4ccccc4)[C@@H]4OC(=O)O[C@]4([C@@H](OC(=O)c4ccccc4)C21)C3(C)C (stereo not given in full)
IC50 (A549): 2.1 nM
IC50 (A121): 6.2 nM
IC50 (HT-29): 1.8 nM
IC50 (MCF7R): 543 nM
IC50 (MCF7): 1.8 nM
Ratio [1]: 302

CC(=O)O[C@@]12COC1C[C@H](O)[C@@]1(C)C(=O)[C@H](OC(=O)N(C)C)C3=C(C)[C@@H](OC(=O)[C@H](O)[C@H](C=C(C)C)NC(=O)OC(C)(C)C)[C@@H]4OC(=O)O[C@]4([C@@H](OC(=O)c4ccccc4)C21)C3(C)C (stereo not given in full)
IC50 (A549): 0.6 nM
IC50 (A121): 0.7 nM
IC50 (HT-29): 1.2 nM
IC50 (MCF7R): 33 nM
IC50 (MCF7): 0.4 nM
Ratio [1]: 83

CC(=O)O[C@@]12CO[C@@H]1C[C@H](O)[C@@]1(C)C(=O)[C@H](O)C3=C(C)[C@@H](OC(=O)[C@H](O)[C@@H](NC(=O)OC(C)(C)C)c4ccccc4)[C@H](O)[C@@](O)([C@@H](OC(=O)c4ccccc4)C12)C3(C)C (stereo not given in full)
IC50 (MCF7R): > 1000 nM
